From ChEMBL document CHEMBL1157240, “Caminosides B-D, antimicrobial glycolipids isolated from the marine sponge Caminus sphaeroconia” (J Nat Prod, 2006)
Activity calls are given as the source filed them. The rule behind the calls is not given here.

Experiments:
[1] = system: Escherichia coli; experiment: Antimicrobial activity against enteropathogenic Escherichia coli assessed as inhibition of type 3 secretion by gel electrophoresis; assay type: functional, organism-based
How it was run: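 EPEC cultured 24 h with test material, then centrifuged to give a bacterial pellet and a supernatant holding all secreted proteins. The pellet was inspected by eye, and samples that clearly shrank it were excluded as having general antibiotic or cytotoxic action.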

[2] = system: Stenotrophomonas maltophilia; experiment: Antimicrobial activity against Xanthomonas maltophilia assessed per disk; assay type: functional
[3] = system: Enterococcus; experiment: Antimicrobial activity against vancomycin-resistant Enterococcus assessed per disk; assay type: functional
[4] = system: Globisporangium ultimum; experiment: Antimicrobial activity against Pythium ultimum assessed per disk; assay type: functional
[5] = system: Staphylococcus aureus; experiment: Antimicrobial activity against methicillin-resistant Staphylococcus aureus assessed per disk; assay type: functional
[6] = system: Escherichia coli; experiment: Antimicrobial activity against Escherichia coli; assay type: functional, organism-based

CCCCCCCCC[C@H](CCCCCCCC(C)=O)O[C@@H]1O[C@H](CO)[C@@H](O)[C@H](O)[C@H]1O[C@@H]1O[C@H](CO[C@@H]2O[C@H](C)[C@H](O)[C@H](O)[C@@H]2O)[C@@H](OC(C)=O)[C@H](OC(=O)CCC)[C@H]1O[C@@H]1O[C@@H](C)[C@H](O)[C@@H](OC(=O)CCC)[C@@H]1O
IC50 [1]: 20 µM

CCCCCCCCC[C@H](CCCCCCCC(C)=O)O[C@@H]1O[C@H](COC(C)=O)[C@@H](OC(C)=O)[C@H](OC(C)=O)[C@H]1O[C@@H]1O[C@H](CO[C@@H]2O[C@H](C)[C@H](OC(C)=O)[C@H](OC(C)=O)[C@@H]2OC(C)=O)[C@@H](OC(C)=O)[C@H](OC(=O)CCC)[C@H]1O[C@@H]1O[C@@H](C)[C@H](OC(C)=O)[C@@H](OC(C)=O)[C@@H]1OC(C)=O [CAMINOSIDE A PERACETATE]
MIC [2]: >25 µg
MIC [3]: >100 µg
Activity [1]: inactive
MIC [4]: >100 µg
MIC [5]: >100 µg

CCCCCCCCC[C@H](CCCCCCCC(C)=O)O[C@@H]1O[C@H](CO)[C@@H](O)[C@H](O)[C@H]1O[C@@H]1O[C@H](CO[C@@H]2O[C@H](C)[C@H](O)[C@H](O)[C@@H]2O)[C@@H](OC(C)=O)[C@H](OC(=O)CCC)[C@H]1O[C@@H]1O[C@@H](C)[C@H](O)[C@@H](O)[C@@H]1O [CAMINOSIDES A]
MIC [2]: 25 µg
MIC [3]: 12.5 µg
Activity [1]: Active
IC50 [1]: 20 µM
MIC [4]: 50 µg
MIC [5]: 12.5 µg
Activity [6]: inactive
